Measurements gathered from unrelated publications.
Lines come from different studies, so protocols differ.
HRH3: Histamine H3 receptor (HRH3, Homo sapiens, UniProt Q9Y5N1)
CNR2: Cannabinoid receptor 2 (CNR2, Homo sapiens, UniProt P34972)
Ntsr1: Neurotensin receptor type 1 (Ntsr1, Rattus norvegicus, UniProt P20789)
CHRNA7: Neuronal acetylcholine receptor subunit alpha-7 (CHRNA7, Homo sapiens, UniProt P36544)

SMILES | target | test | setting | measurement | value
COC(=O)c1cc(N(C)C(=O)c2ccn3ncc(-c4ccc(C(=O)O)cc4)c3c2)ccc1Cl | HRH3 | cell-free assay |  | IC50 | > 30000 nM
C=C1CC[C@H]2O[C@]2(C)CC[C@@H]2[C@@H]1CC2(C)C | CNR2 | ligand displacement, radioligand | cell membranes | Ki | > 10000 nM
CC(C)C[C@@H]1NC(=O)[C@H](C(C)(C)C)NC(=O)[C@H](Cc2ccc(O)cc2)NC(=O)[C@@H]2CCCN2C(=O)[C@H](CCCCN)NC(=O)[C@H](CCCNC(=N)N)NC1=O | Ntsr1 | ligand displacement |  | Ki | > 100000 nM
CCC(CC)(NC(=O)c1ccc(C2CC2)c(Cc2ccc(F)cc2)n1)C(=O)NCCOCCOCCNC(=O)c1ccc2c(c1)C(=O)OC21c2ccc(N)c(S(=O)(=O)O)c2Oc2c1ccc(N)c2S(=O)(=O)O | CNR2 | ligand displacement, radioligand | cell membranes | Ki | 141 nM
COc1ccc2[nH]c3c(c2c1)CCN(C)CC3 | CHRNA7 | ion current, antagonist, two-electrode voltage clamp | oocytes | IC50 | 11200 nM
CCCCCc1cc(O)c2c(c1)OC(C)(CCC=C(C)C)C=C2 (stereo not drawn) | CNR2 | ligand displacement, radioligand | cell membranes | Ki | 1740 nM
CC[C@H](C)[C@H](NC(C)=O)C(=O)N[C@@H](CCC(=O)O)C(=O)N[C@H](C(=O)N[C@H](C=O)CC(=O)O)[C@@H](C)O | Caspase-2 (Homo sapiens, UniProt P42575) | enzyme activity, inhibitor |  | IC50 | 73.3 nM
CNC(=O)c1ccc(-c2cnn3ccc(C(=O)N(C)c4ccc(Cl)c(C(=O)OC)c4)cc23)cc1 | HRH3 | cell-free assay |  | IC50 | > 30000 nM
CC(C)C[C@H](NC(=O)[C@@H](N)C(C)(C)C)C(=O)N[C@@H](CCCNC(=N)N)C(=O)N[C@@H](CCCCN)C(=O)N1CCC[C@H]1C(=O)N[C@@H](Cc1ccc(O)cc1)C(=O)O | Ntsr1 | ligand displacement, flow cytometry |  | Ki | > 100000 nM
CCC(CC)(NC(=O)c1ccc(N2CC(OC)C2)c(OC[C@H]2C[C@@H]2CO)n1)C(=O)NCCOCCOCCNC(=O)c1ccc2c(c1)C1(OC2=O)c2ccc(N(C)C)cc2[Si](C)(C)c2cc(N(C)C)ccc21 | CNR2 | ligand displacement, radioligand | cell membranes | Ki | 1620 nM
COc1ccc2c3c([nH]c2c1)CCN(C)CC3 | CHRNA7 | ion current, antagonist, two-electrode voltage clamp | oocytes | IC50 | 10300 nM
CC(C)(C)OC(=O)N1CCN(C(=O)n2cc(-c3ccc(OC(F)(F)F)cc3)nn2)C(Cc2ccccc2)C1 (stereo not drawn) | Monoacylglycerol lipase ABHD6 (Abhd6, Mus musculus, UniProt Q8R2Y0) | enzyme activity, inhibitor |  | IC50 | 8.1 nM
